Kir21 inh = blocks the mouse Kir2.1 inward-rectifier potassium channel. P35561. HEK293-Kir2.1, FluxOR thallium flux fluorescence; stronger effect = lower value. B-score at 10 µM. actives 0.85% (n = 310,000);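 active means fluorescence ratio B-score at or below minus 3 SD of library scores, with starting-brightness B-score within 2 SD, cut at about -4.2 in these data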;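 further: channel flux triggered by added potassium and thallium sulfate stimulus; B-score of peak minus minimum fluorescence over baseline after thallium stimulus; more negative B-score means stronger Kir2.1 block with less thallium influx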
TRPC6 activator = mouse TRPC6 channel activation. Q61143. HEK293-TRPC6 membrane potential dye fluorescence; stronger effect = higher value. B-score at 10 µM. actives 0.13% (n = 310,000);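 active means B-score of the integrated fluorescence ratio above library mean plus 3 SD, and starting fluorescence ratio within library mean plus 5 SD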;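 further: higher score means more depolarization so channel activation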
Target sequence (Q61143 whole entry, looked up): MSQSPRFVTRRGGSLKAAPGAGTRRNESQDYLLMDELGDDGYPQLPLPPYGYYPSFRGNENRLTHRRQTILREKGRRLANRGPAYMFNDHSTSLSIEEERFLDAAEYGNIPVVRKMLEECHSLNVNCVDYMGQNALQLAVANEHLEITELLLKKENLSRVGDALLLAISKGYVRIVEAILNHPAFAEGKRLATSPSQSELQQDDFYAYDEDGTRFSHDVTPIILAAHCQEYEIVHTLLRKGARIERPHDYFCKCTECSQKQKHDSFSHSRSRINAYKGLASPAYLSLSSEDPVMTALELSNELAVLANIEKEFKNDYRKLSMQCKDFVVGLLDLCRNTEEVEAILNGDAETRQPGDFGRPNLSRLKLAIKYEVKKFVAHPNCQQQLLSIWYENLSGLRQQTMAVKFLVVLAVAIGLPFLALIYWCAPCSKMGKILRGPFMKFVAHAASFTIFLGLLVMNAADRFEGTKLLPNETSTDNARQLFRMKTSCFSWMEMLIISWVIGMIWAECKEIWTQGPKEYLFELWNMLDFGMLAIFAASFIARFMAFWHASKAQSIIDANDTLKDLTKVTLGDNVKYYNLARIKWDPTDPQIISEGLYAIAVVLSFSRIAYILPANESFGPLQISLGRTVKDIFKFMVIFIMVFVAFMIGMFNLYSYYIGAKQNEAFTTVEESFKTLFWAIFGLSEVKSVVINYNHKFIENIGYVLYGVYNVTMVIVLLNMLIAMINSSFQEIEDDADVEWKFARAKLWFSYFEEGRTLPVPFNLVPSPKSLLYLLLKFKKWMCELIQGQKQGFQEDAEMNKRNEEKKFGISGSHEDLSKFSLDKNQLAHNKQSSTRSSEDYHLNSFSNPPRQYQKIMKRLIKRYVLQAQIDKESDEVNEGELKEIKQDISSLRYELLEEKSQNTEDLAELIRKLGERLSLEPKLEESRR
TRPC4 block = blocks the mouse TRPC4 cation channel | HEK293 TRPC4beta/mu-opioid, DAMGO-evoked Fluo4 calcium flux; stronger effect = lower value | AID 2247 | actives 0.39% (n = 300,000) | Q9QUQ5 | B-score at 10 µM;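 active means B-score over 3 SD under the library average, no early fluorescence shift, positive overall ratio signal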
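Assay system – HEK293 line stably carrying TRPC4beta and mu-opioid receptor · Doses – single dose · Detection – Fluo4 calcium-dye fluorescence, kinetic read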
TRPC6 inh = inhibitors of mouse TRPC6 channel; HEK293-TRPC6, membrane potential dye, ACh-evoked depolarization; stronger effect = lower value; actives 1.1% (n = 310,000); B-score at 10 µM; Q61143;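 active means B-score under library mean minus 3 SD, initial fluorescence not abnormally high, positive integrated signal ratio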;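 further: B-score derived from integrated fluorescence ratio over the kinetic read; more negative B-score means stronger inhibition of depolarization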
TRPC4 potent = TRPC4 (mouse) allosteric potentiation. B-score at 10 µM. Q9QUQ5. actives 0.42% (n = 310,000). HEK293 TRPC4beta/mu-opioid, DAMGO EC20, Fluo-4 Ca2+ flux; stronger effect = higher value;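 active means B-score of calcium response area above 5 SD of library B-scores, with initial fluorescence ratio within 5 SD of library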;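 further: B-score of integrated fluorescence ratio over time as area under calcium response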
TRPC4 act = activators of mouse TRPC4 channel. Q9QUQ5. HEK293 TRPC4beta/mu-opioid, Fluo4 calcium fluorescence; stronger effect = higher value. B-score at 10 µM. actives 0.49% (n = 310,000). AID 2237;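 active means B-score above 5 SD of library B-scores, and initial fluorescence ratio not above library mean plus 5 SD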;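 further: positive B-score marks a calcium rise read as TRPC4 activation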
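Test system: HEK293 cells stably co-expressing mouse TRPC4beta and mu-opioid receptor | Schedule: Fluo4 dye loading 45 min at room temperature, 110 s recording | Measured by: Kinetic Fluo4 calcium fluorescence, 5 s baseline at 1 Hz | Evaluation: B score of integrated ratio | Controls: Buffer (low) and maximal DAMGO (high)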
TRPC4 spec 2 = mouse TRPC4 off-target activity of TRPC6 inhibitors, second screen. inhibition, % at 10 µM. HEK293 TRPC4/MOR, membrane potential dye fluorescence; channel activated by saturating DAMGO dose. actives 42% (n = 920). shares compounds with TRPC6 inh;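 active means compounds whose fluorescence signal differed from control wells by over 3 SD, either direction, in both duplicate plates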
TRPC4 spec = selectivity of TRPC6 inhibitors: effect on mouse TRPC4; activity change, negative = inhibition, % at 10 µM; shares compounds with TRPC6 inh; AID 2777; HEK293 TRPC4/mu-opioid, membrane potential fluorescence; actives 61% (n = 920);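 active means rise or fall in signal beyond 3 SD of buffer-only wells in both replicate plates, either sign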;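 further: integrated kinetic ratio of fluorescence range over baseline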
HEK293 MPD ctr 2-1 = second counter-screen for TRPC6 inhibitors: parental HEK293 cells | shares compounds with TRPC6 inh | parental HEK293 membrane potential dye fluorescence; maximal acetylcholine challenge after compound addition | signal change vs control, % at 10 µM | actives 31% (n = 920) | AID 2779;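 active means membrane potential signal moving either way by over 3 SD of the maximum-effect control, in both duplicate plates, meaning non-specific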
HEK293 MPD ctr-1 = counter-screen for TRPC6 inhibitors: effect in parental HEK293 cells. parental HEK293 membrane potential dye fluorescence. shares compounds with TRPC6 inh. actives 60% (n = 920). membrane potential signal change, % at 10 µM;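 active means membrane potential signal shifting up or down by more than 3 SD of buffer-only wells, on both duplicate plates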
HEK293 MPD ctr-2 = parental HEK293 nonspecific activity of TRPC6 modulators; shares compounds with TRPC6 inh; membrane potential dye fluorescence; membrane potential signal change, % at 10 µM; actives 51% (n = 2,400); AID 488924;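 active means membrane potential signal moves up or down beyond 5 SD from buffer-only wells, on both duplicate plates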
HEK293 MPD ctr 2-2 = second check of TRPC6 modulator effects in parental HEK293 cells; shares compounds with TRPC6 inh; membrane potential dye fluorescence; after compound, maximal acetylcholine stimulation; AID 488926; inhibition, % at 10 µM; actives 14% (n = 2,400);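 active means membrane potential signal drops by more than 5 SD from the mean control signal, in both duplicate plates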;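 further: plate controls were acetylcholine ECmax control wells for no effect and buffer only wells for full effect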
TRPC4/MOR mod = selectivity of TRPC6 modulators against mouse TRPC4; HEK293 TRPC4/mu-opioid, membrane potential fluorescence; percent change from control (negative = decrease, positive = increase), % at 10 µM; AID 488927; shares compounds with TRPC6 inh; actives 69% (n = 2,400);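 active means membrane potential signal moved up or down beyond 5 SD of buffer control wells, in both duplicate plates, actives on both sides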;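 further: plate controls were assay buffer wells for no effect and DAMGO maximal-effect wells for full effect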
TRPC4/MOR inh 2 = mouse TRPC4 off-target activity of TRPC6 modulators, second screen; HEK293 TRPC4/mu-opioid, membrane potential dye fluorescence; stimulated with maximal-effect DAMGO; AID 488928; inhibition, % at 10 µM; actives 55% (n = 2,400); shares compounds with TRPC6 inh;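 active means drop in membrane potential signal beyond 5 SD of the control wells in both duplicate plates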;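 further: TRPC4 counter screen for TRPC6 hits run under conditions tuned for TRPC6 not TRPC4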
TRPC6 inh conf = confirmation of mouse TRPC6 inhibitors. actives 43% (n = 3,300). AID 488960. HEK293-TRPC6, membrane potential dye, ACh-evoked depolarization. shares compounds with TRPC6 inh. inhibition, % at 10 µM;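 active means fluorescence ratio falls more than 5 SD below the full-stimulation control mean, in both duplicate runs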;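 further: integrated fluorescence ratio of peak minus minimum over baseline after agonist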
TRPC6 act conf = confirmation of mouse TRPC6 activators; actives 11% (n = 2,800); shares compounds with TRPC6 inh; activation, % at 10 µM; HEK293-TRPC6 membrane potential dye fluorescence, FDSS;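 active means ratio signal rise beyond 5 SD above unstimulated control wells' mean, seen in both duplicate runs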;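 further: plate controls were buffer EC0 wells for no effect and acetylcholine ECmax response for full effect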
Starred values were filed as active, the others as inactive; i = inactive; · = no result shown. Most compounds without a hit are left out; they make up all but 3% or so of the library.

SMILES	Kir21 inh	TRPC6 activator	TRPC4 block	TRPC6 inh	TRPC4 potent	TRPC4 act	HEK293 MPD ctr-2	HEK293 MPD ctr 2-2	TRPC4/MOR mod	TRPC4/MOR inh 2	TRPC6 inh conf	TRPC6 act conf	others
COc1ccc2nc(C)cc(Nc3ccc(N4CCN(C)CC4)cc3)c2c1	1.3	i	i	-9.6*	i	i	·	·	·	·	86%*	i	TRPC4 spec 2=57%*;TRPC4 spec=-24%*;HEK293 MPD ctr 2-1=-94%*;HEK293 MPD ctr-1=-292%*
CN(C)CCC(Oc1ccccc1OCc1ccccc1)c1ccccc1 (stereo not drawn)	-4.6*	i	i	-5.9*	i	i	257%*	i	49%*	85%*	44%*	·
Cc1cccc2c(N)c3c(nc12)N(C)CC3	0.05	i	i	-5.5*	i	i	-154%*	91%*	-36%*	81%*	78%*	i
COc1ccc(N(CC(C)C)S(=O)(=O)c2nnc(NC(=O)CC(C)C)s2)cc1	-2.1	i	i	i	i	i	·	·	·	·	·	·
CC(C)Cc1nc2c(nnn2Cc2ccccc2F)c(=O)[nH]1	-0.66	i	i	i	i	i	·	·	·	·	·	·
Cc1cccn2c(=O)c3cc(C(=O)NCc4ccco4)c(=N)n(C(C)C)c3nc12	-0.12	i	i	-8.1*	i	i	·	·	·	·	i	i	TRPC4 spec 2=i;TRPC4 spec=-31%*;HEK293 MPD ctr 2-1=i;HEK293 MPD ctr-1=-446%*
O=C(NNC(=O)c1cc(-c2ccncc2)nc2ccccc12)c1ccccc1O	1.6	i	i	i	i	i	·	·	·	·	·	·
COc1cc(C(CCN2CCCC(C)C2)c2c(OC)cc(OC)c3c(-c4ccccc4)cc(=O)oc23)cc(OC)c1OC (stereo not drawn)	-0.06	i	i	-7.8*	i	i	·	·	·	·	i	i	TRPC4 spec 2=44%*;TRPC4 spec=-11%*;HEK293 MPD ctr 2-1=i;HEK293 MPD ctr-1=i
Cc1cc(N2CCCC2)nc2ccc(NC(=S)NCCCN3CCC(C)CC3)cc12	-2.8	i	i	-7.2*	i	i	·	·	·	·	i	i	TRPC4 spec 2=76%*;TRPC4 spec=-14%*;HEK293 MPD ctr 2-1=18%*;HEK293 MPD ctr-1=-192%*
CCCCNC(=O)c1ccc2c(c1)N(CC)C(=O)CS2	0.61	i	i	i	i	i	·	·	·	·	·	·
COc1ccc(CCNC(=O)C2CCN(Cc3nc(-c4cccc(Cl)c4)oc3C)CC2)cc1OC	-0.78	i	i	-7.3*	i	i	i	i	i	75%*	i	i
Cc1cccn2c(=O)c(/C=C(\C#N)C(=O)NC3CCS(=O)(=O)C3)c(N3CC(C)OC(C)C3)nc12 (stereo not drawn)	-0.05	i	i	-5*	i	i	i	i	-14%*	i	i	i
CN(C)C(=O)N1CCC(C(=O)NCc2ccccc2Cl)CC1	1.1	i	i	i	i	i	·	·	·	·	·	·
CC(=O)N1CCn2c3c(c4cc(C)ccc42)CCCC31 (stereo not drawn)	1.6	i	i	i	i	i	·	·	·	·	·	·
Cc1ccc(S(=O)(=O)c2c(C)cc(C)nc2N2CCCC2)cc1	-3.1	i	i	i	i	i	·	·	·	·	·	·
O=C(c1cccs1)N1CCCC(c2nc3c(nnn3Cc3ccc(F)cc3)c(=O)[nH]2)C1 (stereo not drawn)	-0.58	i	i	-7.5*	i	i	·	·	·	·	i	i	TRPC4 spec 2=i;TRPC4 spec=i;HEK293 MPD ctr 2-1=i;HEK293 MPD ctr-1=i
O=C(O)CSc1nnc(Cc2ccccc2)n1-c1ccccc1	-0.35	i	i	i	i	i	·	·	·	·	·	·
Cc1c2c(n3c(nc4ccccc43)c1C#N)N(CCCN(C)C)CC2	-2.9	i	i	-8.3*	i	i	-314%*	98%*	-56%*	62%*	68%*	i
C/C(=N\Nc1ccccn1)c1ccc2c(c1)OCO2	-0.2	i	i	i	i	i	·	·	·	·	·	·
CC1=NN(c2ccccc2)C(=O)C1	-0.86	i	i	i	i	i	·	·	·	·	·	·
COc1ccc(C(C)=O)cc1COC(=O)Cc1cc(OC)c(OC)c(OC)c1	-2.4	i	i	i	i	i	·	·	·	·	·	·
OC(C#CCCN1CCCCC1)(c1ccccc1)c1ccccc1	0.41	i	i	-8.8*	i	i	·	·	·	·	72%*	·	TRPC4 spec 2=i;TRPC4 spec=6.0%*;HEK293 MPD ctr 2-1=14%*;HEK293 MPD ctr-1=6.0%*
CC1CCN(C(=O)CCC(=O)Nc2nnc(C(F)(F)F)s2)CC1	-1.9	i	i	i	i	i	·	·	·	·	·	·
CCCC(=O)NC(c1ccc2c(c1)OCO2)c1cc(Cl)c2cccnc2c1O (stereo not drawn)	-0.08	i	i	-5.8*	i	i	118%*	i	i	i	i	i
Cc1ccc(C)c(NC(=O)C(NCC(C)(C)N2CCOCC2)c2ccccc2)c1 (stereo not drawn)	-2.2	i	i	-6.7*	i	i	·	·	·	·	i	·	TRPC4 spec 2=i;TRPC4 spec=5.2%*;HEK293 MPD ctr 2-1=i;HEK293 MPD ctr-1=7.3%*
